Screens deposited in PubChem BioAssay by SRMLSC.
Shown are actives, neighbours in structure and some others; about 6.6% of the full set was active somewhere.
Her2 expr inh – Her2 kinase expression inhibition; 65,000 tested, 0.69% active; SKBR-3 HER2 protein level, AlphaScreen, 18-24 h; active compounds read low; HER2 level % of control, % at 10 µM; AID 645;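 active = HER2 level under 5% of the carrier-only control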;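 also: 100% = DMSO carrier and 0% = 500 nM PU-H71 HSP90 inhibitor; lower value means stronger loss of Her2 protein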
Target sequence (P04626 whole entry, looked up): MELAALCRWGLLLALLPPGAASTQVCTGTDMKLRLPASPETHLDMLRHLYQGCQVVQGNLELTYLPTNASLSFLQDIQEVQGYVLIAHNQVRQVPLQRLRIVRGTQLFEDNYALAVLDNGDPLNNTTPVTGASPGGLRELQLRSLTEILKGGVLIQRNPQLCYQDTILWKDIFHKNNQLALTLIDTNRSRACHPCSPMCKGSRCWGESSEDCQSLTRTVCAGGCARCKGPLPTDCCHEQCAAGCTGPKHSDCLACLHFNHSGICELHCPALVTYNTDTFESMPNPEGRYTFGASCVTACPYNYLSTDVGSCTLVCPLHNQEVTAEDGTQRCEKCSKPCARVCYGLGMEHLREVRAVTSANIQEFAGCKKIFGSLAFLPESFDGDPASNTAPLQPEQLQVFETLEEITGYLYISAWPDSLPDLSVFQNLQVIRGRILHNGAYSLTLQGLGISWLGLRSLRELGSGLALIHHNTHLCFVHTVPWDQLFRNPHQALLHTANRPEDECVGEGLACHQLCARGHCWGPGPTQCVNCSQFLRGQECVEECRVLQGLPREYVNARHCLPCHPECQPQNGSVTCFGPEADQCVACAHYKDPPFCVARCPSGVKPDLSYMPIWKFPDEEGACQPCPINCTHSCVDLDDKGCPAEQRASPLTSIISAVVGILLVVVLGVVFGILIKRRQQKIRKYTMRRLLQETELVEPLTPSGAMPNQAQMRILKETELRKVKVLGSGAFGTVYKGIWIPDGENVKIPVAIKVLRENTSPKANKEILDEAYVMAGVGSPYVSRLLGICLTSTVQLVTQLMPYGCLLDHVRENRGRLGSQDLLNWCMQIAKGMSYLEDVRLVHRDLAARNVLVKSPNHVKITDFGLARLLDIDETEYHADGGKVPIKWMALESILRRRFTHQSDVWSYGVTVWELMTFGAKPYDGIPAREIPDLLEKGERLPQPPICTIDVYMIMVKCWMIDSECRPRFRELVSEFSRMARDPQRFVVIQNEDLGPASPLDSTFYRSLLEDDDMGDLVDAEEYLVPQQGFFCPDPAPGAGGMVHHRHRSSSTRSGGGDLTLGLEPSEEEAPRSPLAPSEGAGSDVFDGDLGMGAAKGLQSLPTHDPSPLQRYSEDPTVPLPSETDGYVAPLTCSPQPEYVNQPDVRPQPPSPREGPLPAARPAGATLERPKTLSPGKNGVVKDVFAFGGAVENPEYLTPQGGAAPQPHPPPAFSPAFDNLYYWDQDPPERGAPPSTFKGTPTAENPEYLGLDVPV
Ecoli tolC – growth inhibitors of E. coli BW25113 tolC mutant; AID 573; growth inhibition, % at 10 µM (by protocol); 65,000 tested, 2.2% active; OD615;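 active = growth inhibition at or above a cutoff equal to the mean over every tested compound plus 3 SD, cut at about 60% in these data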;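 also: growth measured after 20 h incubation at 37 °C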
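test system = E. coli BW25113 ΔtolC::kan bacteria | medium = LB with kanamycin 50 µg/mL | signal = OD at 615 nm | schedule = 37 °C, 20 h exposure | evaluation = % inhibition of E. coli growth | compound dosing = one dose of 10 µM final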
Ecoli WT expand – growth inhibitors of E. coli BW25113 wild type; 98,000 tested, 0.15% active; growth inhibition, % at 100 µM; AID 710; OD600 absorbance;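 active = growth inhibition above about 50% at one test dose, limit read from the data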;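 also: growth measured after 20 h incubation at 37 °C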
PostGolgi ctrl – inhibits growth of the yeast control strain; efflux-deficient yeast background strain, growth absorbance A615, 16 h; inhibition, % at 10 µM; 98,000 tested, 5% active; AID 738
PostGolgi yeast – growth inhibition of a yeast mutant, post-Golgi transport screen | post-Golgi transport phenotypic cell assay | inhibition, % at 10 µM | 98,000 tested, 0.9% active | AID 739;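 also: yeast cells grown in 1536-well plates; yeast grown about 18 h at 30C before absorbance read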
The depositor's hits bear a star. Rule as the data show it, unless noted: active = inhibition above about 30%; inactive = the rest.

`Cc1ccc(/C(N)=N/OC(=O)c2cccc(F)c2)cc1` gave Ecoli WT expand 11, PostGolgi ctrl 44* and PostGolgi yeast -3.
For CCOC(=O)c1c(C)c(C(=O)NCc2cccnc2)c(C)n1CC the results were Her2 expr inh 96, Ecoli tolC -4, Ecoli WT expand -5, PostGolgi ctrl 7 and PostGolgi yeast -9.
COc1ccc(C(=O)Nc2ccccc2N2CCN(C(=O)C(C)C)CC2)cc1Cl was read as Ecoli WT expand -9, PostGolgi ctrl 15 and PostGolgi yeast 3.
`c1ccc(-c2n[nH]nc2-c2ccccc2)cc1` gave Her2 expr inh 94, Ecoli tolC 36, Ecoli WT expand 9, PostGolgi ctrl 30* and PostGolgi yeast 23.
`CCN(CC)c1ccc(C(=O)n2cnc3ccccc32)cc1` gave Her2 expr inh 68, Ecoli tolC 78*, Ecoli WT expand -6, PostGolgi ctrl 20 and PostGolgi yeast 5.
O=C1c2cccc3c(N4CCCCC4)ccc(c23)C(=O)N1CCO was read as Ecoli WT expand -6, PostGolgi ctrl 13 and PostGolgi yeast 13.
For COc1ccc(CCNC(=O)Cn2c(=O)oc3ccccc32)cc1OC the results were Her2 expr inh 96, Ecoli tolC -23, Ecoli WT expand 7, PostGolgi ctrl 7 and PostGolgi yeast -2.
Screening C=C(C)COc1ccc(-c2ncncc2Oc2ccc(OC)cc2)c(O)c1 returned Her2 expr inh 110, Ecoli tolC 66*, Ecoli WT expand 0, PostGolgi ctrl 19 and PostGolgi yeast 66*.
For Cc1ccc(C2CN(C)C3(C(=O)Nc4ccccc43)C23COc2ccccc2C3=O)cc1 (configuration not stated) the results were Ecoli WT expand -2, PostGolgi ctrl 80* and PostGolgi yeast -5.
Screening Cc1ccccc1N1C(=O)N(c2cccc(C(F)(F)F)c2)C2CS(=O)(=O)CC21 (configuration not stated) returned Her2 expr inh 76, Ecoli tolC 6, Ecoli WT expand 3, PostGolgi ctrl 39* and PostGolgi yeast 6.
`CCc1nn(-c2ccccc2)c2c1-c1cc(OC)c(OC)cc1C1(N2)C(=O)Nc2ccccc21` (configuration not stated) gave Ecoli WT expand 2, PostGolgi ctrl 6 and PostGolgi yeast 24.
`Cc1cc(C)c2c3c(sc2n1)C(=O)N(Cc1ccccc1)CC(=O)N3` gave Ecoli WT expand 2, PostGolgi ctrl 5 and PostGolgi yeast 17.
`Cc1ccc(O)c(-c2cc(-c3ccccc3C)[nH]n2)c1` gave Her2 expr inh 7, Ecoli tolC 100*, Ecoli WT expand 14, PostGolgi ctrl 86* and PostGolgi yeast -4.
Screening Cc1cccc(NC(=O)c2cnc3scc(C)n3c2=O)c1 returned Her2 expr inh 77, Ecoli tolC 1, Ecoli WT expand -4, PostGolgi ctrl 29 and PostGolgi yeast -3.
`Cc1ccc(Cl)cc1N1CCN(Cc2nnnn2C2CCCCC2)CC1` gave Her2 expr inh 92, Ecoli tolC 37, Ecoli WT expand -22, PostGolgi ctrl 58* and PostGolgi yeast 5.
`CCNCCNC(=O)c1c(O)c2ccccc2n(CC)c1=O` gave Her2 expr inh 139, Ecoli tolC -10, Ecoli WT expand 9, PostGolgi ctrl 41* and PostGolgi yeast 0.
`CCOC(=O)c1nn(-c2ccc(Br)cc2)cc1C(=O)c1cccc2ccccc12` gave Ecoli WT expand -3, PostGolgi ctrl 31* and PostGolgi yeast 2.
`COc1ccccc1-c1nnc(NC(=O)c2ccc(S(=O)(=O)N(C)Cc3ccccc3)cc2)o1` gave Her2 expr inh 84, Ecoli tolC 95*, Ecoli WT expand -13, PostGolgi ctrl 7 and PostGolgi yeast 17.
`CC(C)C(=O)Nc1ccnc(-c2cccnc2)n1` gave Ecoli WT expand 18, PostGolgi ctrl 4 and PostGolgi yeast -2.
CC1=C(C(=O)NCc2ccccn2)C2(CCC(C)CC2)OC1=O (configuration not stated) was read as Her2 expr inh 81, Ecoli tolC -4, Ecoli WT expand 0, PostGolgi ctrl -5 and PostGolgi yeast -7.
